From PubChem BioAssay
Only some compounds are listed: those with a hit (about 3.5% of all), similar ones and a draw of the others.
MrgX1 antagonist: antagonists of human MrgX1 receptor; Q96LB2; MRGX1-HEK293 calcium flux, Fluo-4, BAM8-22 antagonism; active compounds read low; B-score at 10 µM; 310,000 tested, 1.3% active;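 active means calcium-response B-score plate-corrected more than 3 library SD below zero, starting fluorescence within 5 deviations, no agonist response on first addition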;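 further: peak minus trough fluorescence over baseline after final BAM8-22 challenge near maximal dose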
Target sequence (Q96LB2 whole entry, looked up): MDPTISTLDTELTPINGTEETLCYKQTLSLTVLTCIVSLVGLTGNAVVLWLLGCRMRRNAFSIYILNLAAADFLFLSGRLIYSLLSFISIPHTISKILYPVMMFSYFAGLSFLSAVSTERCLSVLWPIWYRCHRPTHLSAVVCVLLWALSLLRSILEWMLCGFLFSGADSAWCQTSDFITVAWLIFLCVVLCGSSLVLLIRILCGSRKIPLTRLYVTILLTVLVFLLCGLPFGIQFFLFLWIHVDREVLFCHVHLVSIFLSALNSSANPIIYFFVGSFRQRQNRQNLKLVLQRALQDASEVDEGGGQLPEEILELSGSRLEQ
MrgX1 allo act: allosterically activates human MrgX1 receptor signaling | 310,000 tested, 0.63% active | Q96LB2 | B-score at 10 µM | MrgX1-HEK293, Fluo-4 calcium flux, FDSS; active compounds read high;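 active means plate-corrected calcium response at least 3 library SD above typical, normal starting fluorescence, not activating the receptor alone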;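 further: compound read alongside a low EC10 to EC30 dose of BAM8-22 agonist; peak minus trough fluorescence over baseline measured at the second addition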
RGS4 inh: inhibitors of human RGS4; P49798; HEK293 M3R/RGS4 inducible, Fluo-4 calcium flux; active compounds read high; triggered by carbachol at its EC20; B-score at 10 µM; 310,000 tested, 0.45% active; AID 463165;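 active means B-score, a plate-corrected calcium signal, over three deviations above library mean, with baseline fluorescence within five deviations of library mean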;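 further: RGS4 expression induced by doxycycline in cells with stable M3 receptor; B-score is computed from the integrated fluorescence ratio over baseline after carbachol; higher B-score means a larger calcium signal and so more RGS4 inhibition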
Target sequence (P49798 whole entry, looked up): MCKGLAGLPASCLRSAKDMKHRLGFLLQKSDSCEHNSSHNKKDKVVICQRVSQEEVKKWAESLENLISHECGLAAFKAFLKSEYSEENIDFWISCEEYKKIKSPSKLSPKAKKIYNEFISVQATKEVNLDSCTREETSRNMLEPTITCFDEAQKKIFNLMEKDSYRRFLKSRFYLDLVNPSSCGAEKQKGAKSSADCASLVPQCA
MrgX1 ag: human MrgX1 receptor agonism, primary screen. Q96LB2. MrgX1-HEK293 cells, Fluo-4 calcium fluorescence, agonist mode; active compounds read high. B-score at 10 µM. 310,000 tested, 0.44% active;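 active means calcium response B-score plate-corrected fluorescence ratio at least 3 library SD, with starting fluorescence B-score inside 5 SD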
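times = overnight plating, then 30 min 37 °C plus 30 min room-temperature dye loading | assay system = stable human MrgX1 HEK293 cell line | input = fifteen thousand cells per well | signal = kinetic calcium dye fluorescence, Fluo-4 NW | dosing = compound delivered in addition one of three | read-out = B-scored fluorescence response ratio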
RGS4 act: potentiators or activators of RGS4; HEK293 M3R/inducible RGS4, carbachol calcium flux Fluo4; active compounds read low; B-score at 10 µM; 310,000 tested, 0.92% active; AID 463111;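 active means B-score of the integrated calcium signal more than 4 SD below the library mean, with starting fluorescence not abnormally high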;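 further: negative B-score means reduced calcium response which marks RGS4 activation or potentiation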
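Also added: carbachol at ECmax as muscarinic agonist stimulus; Assay system: HEK293 cells with stable M3R and inducible RGS4; Timing: overnight RGS4 induction, 30 min dye load 37 °C, 20 min compound RT; Measured by: Fluo4-AM (2 µM) calcium-flux fluorescence, kinetic read.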
* marks the source's active call; other numbers are inactive results.

For CCOc1ccccc1/C=C(\C#N)C(=O)NC1CC1 the results were MrgX1 antagonist inactive, MrgX1 allo act inactive, RGS4 inh inactive, MrgX1 ag inactive and RGS4 act inactive.
Screening O=C(Nc1ccc(OCC(F)(F)C(F)F)c(C(F)(F)F)c1)c1ccc(Cl)cc1 returned MrgX1 antagonist inactive, MrgX1 allo act inactive, RGS4 inh inactive, MrgX1 ag inactive and RGS4 act -7.8*.
Cc1nc(C)c(-c2nnc(-c3ccc(C(C)(C)C)cc3)o2)cc1C(=O)NN was read as MrgX1 antagonist -6*, MrgX1 allo act inactive, RGS4 inh inactive, MrgX1 ag inactive and RGS4 act inactive.
Screening C=CC[n+]1c(-c2ccc(C)cc2)csc1Nc1c(C)n(C)n(-c2ccccc2)c1=O returned MrgX1 antagonist inactive, MrgX1 allo act inactive, RGS4 inh inactive, MrgX1 ag inactive and RGS4 act -7.9*.
`CCn1cc(C(=O)N2CCCC(CO)(Cc3ccccc3C)C2)cn1` (stereo not given) gave MrgX1 antagonist inactive, MrgX1 allo act inactive, RGS4 inh inactive, MrgX1 ag inactive and RGS4 act inactive.
CC(C)OC(=O)c1c2nc3ccccc3nc2n2c1[nH]c(=O)c1ccccc12 was read as MrgX1 antagonist inactive, MrgX1 allo act inactive, RGS4 inh inactive, MrgX1 ag 32* and RGS4 act inactive.
For c1ccc(-c2cn3nc4c(nc3n2)CCCC4)cc1 the results were MrgX1 antagonist inactive, MrgX1 allo act inactive, RGS4 inh inactive, MrgX1 ag inactive and RGS4 act -7*.
Screening O=C(c1ccco1)N(CCC(c1ccccc1)c1ccco1)Cc1ccccc1 (stereo not given) returned MrgX1 antagonist inactive, MrgX1 allo act inactive, RGS4 inh inactive, MrgX1 ag inactive and RGS4 act inactive.
`CCC(=O)Nc1cccc(C(=O)/C=C/c2ccc(F)cc2)c1` gave MrgX1 antagonist inactive, MrgX1 allo act inactive, RGS4 inh inactive, MrgX1 ag 29* and RGS4 act inactive.
N#Cc1ccsc1NC(=O)c1cccc([N+](=O)[O-])c1 was read as MrgX1 antagonist inactive, MrgX1 allo act inactive, RGS4 inh inactive, MrgX1 ag inactive and RGS4 act inactive.
CC1=CC(=C(C#N)c2nc3ccccc3s2)C=C(C)N1Cc1ccco1 was read as MrgX1 antagonist inactive, MrgX1 allo act inactive, RGS4 inh inactive, MrgX1 ag inactive and RGS4 act -7.6*.
Cc1cc(C)cc(-n2c(C)cc(/C=C3\C(=N)N4N=C(CC(C)C)SC4=NC3=O)c2C)c1 was read as MrgX1 antagonist inactive, MrgX1 allo act inactive, RGS4 inh inactive, MrgX1 ag inactive and RGS4 act -7.8*.
For COC(=O)C(C)Sc1nc2c(c(=O)n(C)c(=O)n2C)n1CCC(C)C (stereo not given) the results were MrgX1 antagonist inactive, MrgX1 allo act inactive, RGS4 inh inactive, MrgX1 ag inactive and RGS4 act inactive.
Cc1cnc(C(=O)OCC(=O)c2ccc(Br)s2)cn1 was read as MrgX1 antagonist inactive, MrgX1 allo act inactive, RGS4 inh inactive, MrgX1 ag inactive and RGS4 act inactive.
For O=C(NC1CCCCC1)C(c1ccccn1)N(C(=O)Cc1cccs1)c1ccc(Cl)cc1 (stereo not given) the results were MrgX1 antagonist inactive, MrgX1 allo act inactive, RGS4 inh inactive, MrgX1 ag 37* and RGS4 act inactive.
COc1ccc(NC(=O)c2cc(S(=O)(=O)N3CCCCC3)ccc2N2CCCCC2)cn1 was read as MrgX1 antagonist inactive, MrgX1 allo act inactive, RGS4 inh inactive, MrgX1 ag inactive and RGS4 act -7*.
`O=C(NN1C(=O)/C(=C/c2ccc(O)c([N+](=O)[O-])c2)SC1=S)c1ccccc1Cl` gave MrgX1 antagonist inactive, MrgX1 allo act inactive, RGS4 inh inactive, MrgX1 ag inactive and RGS4 act inactive.
C/C(=N/NC(=O)c1ccc(C(C)(C)C)cc1)c1ccccn1 was read as MrgX1 antagonist inactive, MrgX1 allo act inactive, RGS4 inh 8.5*, MrgX1 ag inactive and RGS4 act inactive.
COCc1ccc(C(=O)NC2CCCc3c2cnn3-c2cc(C)cc(C)c2)s1 (stereo not given) was read as RGS4 inh inactive and RGS4 act inactive.
For CCOC(=O)NC(Nc1ccc(S(N)(=O)=O)cc1)(C(=O)OCC)C(F)(F)F (stereo not given) the results were MrgX1 antagonist inactive, MrgX1 allo act inactive, RGS4 inh inactive, MrgX1 ag inactive and RGS4 act inactive.
For C#CCOCCOCCOCCNc1nc(N2CCN(C(=O)CCCCCCCCCCNC(=O)Cn3cc(CCCCCN)nn3)CC2)nc(N2CCN(C(=O)CCCCCCCCCCNC(=O)Cn3cc(C[C@@H](C)O)nn3)CC2)n1 the results were MrgX1 antagonist -8.3*, MrgX1 allo act inactive and MrgX1 ag inactive.
Cc1ccc2nc(SCC(=O)Nc3cc(C)on3)[nH]c2c1 was read as MrgX1 antagonist inactive, MrgX1 allo act inactive, RGS4 inh inactive, MrgX1 ag inactive and RGS4 act inactive.
Screening COc1cc(/C=C2/C(=O)NN(c3ccc(Cl)c(Cl)c3)C2=O)cc([N+](=O)[O-])c1O returned MrgX1 antagonist inactive, MrgX1 allo act inactive, RGS4 inh inactive, MrgX1 ag inactive and RGS4 act inactive.
Screening CCOC(=O)N1CCC(N2CCN(Cc3ccccc3)C(CCO)C2)CC1 (stereo not given) returned MrgX1 antagonist inactive, MrgX1 allo act inactive, RGS4 inh inactive, MrgX1 ag inactive and RGS4 act inactive.
For O=C(c1ccco1)N1CCN(C(c2cccs2)c2nnnn2C2CCCCC2)CC1 (stereo not given) the results were MrgX1 antagonist inactive, MrgX1 allo act inactive, RGS4 inh inactive, MrgX1 ag inactive and RGS4 act -7.6*.
For c1ccc2c(N3CCCCC3)nc(N3CCCC3)nc2c1 the results were MrgX1 antagonist inactive, MrgX1 allo act inactive, RGS4 inh inactive, MrgX1 ag inactive and RGS4 act inactive.
Screening COCCn1c(C)cc(C(=O)COC(=O)CNC(=O)c2ccccc2)c1C returned MrgX1 antagonist -5*, MrgX1 allo act inactive, RGS4 inh inactive, MrgX1 ag inactive and RGS4 act inactive.
OCC[C@@H]1C[C@@H](O)[C@H](O)[C@@]2(Cc3ccccc3O2)O1 was read as MrgX1 antagonist inactive, MrgX1 allo act inactive, RGS4 inh inactive, MrgX1 ag inactive and RGS4 act inactive.
